Assay results: ChEMBL document CHEMBL3232719 (J Med Chem, 2014)
pIC50: −log10 of the molar value. Calls of active or inactive are those of the source. The calls are words filed in the database; no cut-off is given here.

Columns and labels:
26S proteasome [1] = experiment: Inhibition of chymotrypsin-like activity of human 20S proteasome using Suc-LLVY-AMC as substrate; type: protein-complex assay
26S proteasome [2] = experiment: Inhibition of caspase-like activity of human 20S proteasome using Ac-nLPnLD-AMC as substrate; type: protein-complex assay
26S proteasome [3] = experiment: Inhibition of trypsin-like activity of human 20S proteasome using Ac-RLR-AMC as substrate; type: protein-complex assay
HCT-116 [4] = experiment: Inhibition of human HCT116 cell growth; type: functional, cell-based
[5] = target: T1, Proteasome subunit beta type-8 (Homo sapiens, UniProt P28062); experiment: Inhibition of beta5i subunit of immunoproteasome (unknown origin) by active-site ELISA
T1 sequence (P28062 whole entry): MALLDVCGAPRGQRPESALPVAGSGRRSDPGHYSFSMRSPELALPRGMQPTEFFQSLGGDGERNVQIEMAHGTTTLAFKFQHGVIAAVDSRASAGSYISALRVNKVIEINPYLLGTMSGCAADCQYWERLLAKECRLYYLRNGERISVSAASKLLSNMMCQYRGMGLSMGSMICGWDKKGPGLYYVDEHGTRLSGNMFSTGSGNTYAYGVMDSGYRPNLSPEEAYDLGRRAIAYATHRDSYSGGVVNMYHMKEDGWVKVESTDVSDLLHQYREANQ

[6] = target: T2, Lysosomal protective protein (Homo sapiens, UniProt P10619); experiment: Inhibition of recombinant cathepsin A (unknown origin) using Mca-Arg-Pro-Pro-Gly-Phe-Ser-Ala-Phe-Lys(Dnp)-OH as substrate incubated with enzyme for 5 mins prior to substrate challenge for 2 hrs by spectrofluorometer analysis
T2 sequence (P10619 whole entry): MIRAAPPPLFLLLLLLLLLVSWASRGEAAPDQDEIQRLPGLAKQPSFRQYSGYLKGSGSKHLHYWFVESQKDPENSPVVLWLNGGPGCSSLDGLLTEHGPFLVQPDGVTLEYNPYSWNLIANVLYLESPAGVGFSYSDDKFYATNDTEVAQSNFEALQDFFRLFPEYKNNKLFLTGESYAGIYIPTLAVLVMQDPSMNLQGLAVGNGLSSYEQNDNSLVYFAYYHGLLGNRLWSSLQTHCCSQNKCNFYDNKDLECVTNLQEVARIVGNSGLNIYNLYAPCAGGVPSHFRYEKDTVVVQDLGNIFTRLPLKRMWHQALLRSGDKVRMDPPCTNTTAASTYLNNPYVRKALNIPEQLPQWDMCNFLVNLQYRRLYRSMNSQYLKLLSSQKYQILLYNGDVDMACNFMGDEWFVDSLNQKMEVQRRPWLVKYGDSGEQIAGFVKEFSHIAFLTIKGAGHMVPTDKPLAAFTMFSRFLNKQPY

Cathepsin B = Cathepsin B (Homo sapiens, UniProt P07858); experiment: Inhibition of recombinant cathepsin B (unknown origin) using Z-Leu-Arg-AMC as substrate by spectrofluorometer analysis
Cathepsin G = target: T3, Cathepsin G (Homo sapiens, UniProt P08311); experiment: Inhibition of recombinant cathepsin G (unknown origin) using Suc-Ala-Ala-Pro-Phe-AMC as substrate by spectrofluorometer analysis
T3 sequence (P08311 whole entry): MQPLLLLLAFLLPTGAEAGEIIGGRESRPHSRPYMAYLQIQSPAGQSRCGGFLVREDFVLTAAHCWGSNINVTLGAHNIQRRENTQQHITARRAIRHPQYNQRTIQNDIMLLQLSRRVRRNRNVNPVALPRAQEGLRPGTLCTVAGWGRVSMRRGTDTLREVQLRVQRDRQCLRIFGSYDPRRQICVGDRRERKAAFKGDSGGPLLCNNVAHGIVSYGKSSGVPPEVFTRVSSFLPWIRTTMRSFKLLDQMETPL

HCT-116 [7] = experiment: Cell cycle arrest in human HCT116 cells assessed as accumulation at G1 phase at 100 nM after 24 hrs by propidium iodide staining based flow cytometry (reference value: 35.6%); type: functional
HCT-116 [8] = experiment: Cell cycle arrest in human HCT116 cells assessed as accumulation at S phase at 100 nM after 24 hrs by propidium iodide staining based flow cytometry (reference value: 45.3%); type: functional
HCT-116 [9] = experiment: Cell cycle arrest in human HCT116 cells assessed as accumulation at G2/M phase at 100 nM after 24 hrs by propidium iodide staining based flow cytometry (reference value: 19.1%); type: functional
HCT-116 [10] = experiment: Induction of apoptosis in human HCT116 cells assessed as increase in p53 expression by immunoblot analysis; type: functional, cell-based
Procedure, shortened: (§1)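 HCT116 cells were treated with compound or DMSO vehicle. Lysates were immunoblotted for p53 accumulation and for cleaved PARP as the apoptosis marker.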

HCT-116 [11] = experiment: Induction of apoptosis in human HCT116 cells assessed as increase in PARP cleavage by immunoblot analysis; type: functional, cell-based; procedure, shortened: as §1
[12] = target: T4, Proteasome Macropain subunit MB1 (Homo sapiens, UniProt P28074); experiment: Inhibition of beta5 subunit of constitutive proteasome (unknown origin) by active-site ELISA
T4 sequence (P28074 whole entry): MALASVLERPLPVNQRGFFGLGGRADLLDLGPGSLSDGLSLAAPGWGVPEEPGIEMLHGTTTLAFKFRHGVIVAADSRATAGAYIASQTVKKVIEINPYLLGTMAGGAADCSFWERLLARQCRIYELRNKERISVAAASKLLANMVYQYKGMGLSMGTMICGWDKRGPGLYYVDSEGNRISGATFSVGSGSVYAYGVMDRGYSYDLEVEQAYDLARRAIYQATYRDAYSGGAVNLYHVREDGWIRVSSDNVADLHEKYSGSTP

[13] = target: T5, Proteasome Macropain subunit MB1 (Homo sapiens) (UniProt P28074); experiment: Binding affinity to beta5 subunit of 20S proteasome (unknown origin) assessed as dissociation half-life
T5 sequence (whole entry): T4 sequence (P28074 whole entry)
Procedure, shortened: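 Human 20S proteasome was preincubated with inhibitor. Chymotrypsin-like activity was then measured before and after removal of free inhibitor by dialysis (wash-out), with reference reversible and irreversible inhibitors run alongside.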

[14] = Inhibition of caspase-like activity of proteasome (unknown origin); design: species or system Homo sapiens

Row | Compound | pIC50 (26S proteasome [1]) | pIC50 (26S proteasome [2]) | pIC50 (26S proteasome [3]) | pIC50 (HCT-116 [4]) | other results
1 | CC(C)C[C@H](NC(=O)[C@H](CC(=O)NCCC(COCc1ccccc1)COCc1ccccc1)NC(=O)c1cnccn1)B1O[C@@H]2C[C@@H]3C[C@@H](C3(C)C)[C@]2(C)O1 | 8.15 | 6.68 | 5.48 | 7.35 | 
2 | CC(=O)N[C@@H](CCC(=O)NCCC(COCc1ccccc1)COCc1ccccc1)C(=O)N[C@@H](CC(C)C)B1O[C@@H]2C[C@@H]3C[C@@H](C3(C)C)[C@]2(C)O1 | 8.24 | 7.12 | 5.60 | 6.96 | 
3 | CC[C@H](C)[C@@H]1C(=O)O[C@H]1C(=O)N[C@H]1C[C@H]1C[C@H](NC(=O)[C@H](C)N)C(=O)O [BELACTOSIN A] | 5.85 |  |  |  | 
4 | CC(=O)N[C@@H](CC(=O)NCCCCOCc1ccccc1)C(=O)N[C@@H](CC(C)C)B1O[C@@H]2C[C@@H]3C[C@@H](C3(C)C)[C@]2(C)O1 | 8.32 | 6.77 | 5.66 | 6.89 | pIC50 [5]: 7.23; pIC50 [6]: < 4.52; pIC50 (Cathepsin B): < 4.52; pIC50 (Cathepsin G): < 4.52; Activity (HCT-116 [7]): 22.9%; Activity (HCT-116 [8]): 26.6%; Activity (HCT-116 [9]): 50.5%; Activity (HCT-116 [10]): Active; Activity (HCT-116 [11]): Active; pIC50 [12]: 6.55
5 | CC[C@H](C)[C@@H]1C(=O)O[C@H]1C(=O)N[C@H]1C[C@@H]1C[C@@H](CCc1ccccc1)NC(=O)[C@H](C)NC(=O)OCc1ccccc1 | 8.24 |  |  | 5.74 | 
6 | CC(=O)N[C@@H](CSC(=O)[C@]1([C@@H](O)C(C)C)NC(=O)[C@H](C)[C@@H]1O)C(=O)O [LACTACYSTIN] |  |  |  |  | pIC50 [5]: < 5.52
7 | CC(=O)N[C@@H](CCC(=O)NCCCC(COCc1ccccc1)COCc1ccccc1)C(=O)N[C@@H](CC(C)C)B1O[C@@H]2C[C@@H]3C[C@@H](C3(C)C)[C@]2(C)O1 | 8.39 | 7.34 | 5.52 | 7.17 | 
8 | CC(=O)N[C@@H](CC(=O)NCCC(COCc1ccccc1)COCc1ccccc1)C(=O)N[C@@H](CC(C)C)B1O[C@@H]2C[C@@H]3C[C@@H](C3(C)C)[C@]2(C)O1 | 8.57 | 6.82 | 5.57 | 7.50 | pIC50 [5]: 7.51; pIC50 [6]: < 4.52; pIC50 (Cathepsin B): < 4.52; pIC50 (Cathepsin G): < 4.52; Activity (HCT-116 [7]): 3.2%; Activity (HCT-116 [8]): 25.1%; Activity (HCT-116 [9]): 71.7%; Activity (HCT-116 [10]): Active; Activity (HCT-116 [11]): Active; pIC50 [12]: 6.85
9 | CC[C@H](C)[C@@H]1C(=O)O[C@H]1C(=O)NCCC(COCc1ccccc1)COCc1ccccc1 | 7.54 |  |  | < 5.00 | 
10 | CC(=O)N[C@@H](CC(=O)NCC(COCc1ccccc1)COCc1ccccc1)C(=O)N[C@@H](CC(C)C)B1O[C@@H]2C[C@@H]3C[C@@H](C3(C)C)[C@]2(C)O1 | 8.41 | 6.85 | 5.96 | 7.34 | 
11 | CC(C)C[C@H](NC(=O)[C@H](Cc1ccccc1)NC(=O)c1cnccn1)B(O)O [BORTEZOMIB] |  |  |  | 8.30 | pIC50 [6]: 5.04; pIC50 (Cathepsin B): < 4.52; pIC50 (Cathepsin G): 5.51; Activity (HCT-116 [7]): 3%; Activity (HCT-116 [8]): 21%; Activity (HCT-116 [9]): 76%
12 | CC(C)C[C@H](NC(=O)[C@H](CC(=O)NCCC(COCc1ccccc1)COCc1ccccc1)NC(=O)c1cccc(-c2ccccc2)n1)B1O[C@@H]2C[C@@H]3C[C@@H](C3(C)C)[C@]2(C)O1 | 8.12 | 6.00 | < 5.00 | 6.59 | 
13 | CC(=O)N[C@@H](CC(=O)NCCCC(COCc1ccccc1)COCc1ccccc1)C(=O)N[C@@H](CC(C)C)B1O[C@@H]2C[C@@H]3C[C@@H](C3(C)C)[C@]2(C)O1 | 8.39 | 6.92 | 5.57 | 7.37 | 
14 | CC(C)C[C@H](NC(=O)CNC(=O)c1cc(Cl)ccc1Cl)B1OC(=O)CC(CC(=O)O)(C(=O)O)O1 (stereo partly drawn) |  |  |  |  | T1/2 [13]: 18 min
15 | CC(=O)N[C@@H](CC(=O)NCC(COCc1ccccc1)COCc1ccccc1)C(=O)N[C@@H](CC(C)C)B(O)O | 8.11 |  |  | 7.10 | 
16 | CC(C)C[C@H](NC(=O)[C@H](CC(=O)NCCC(COCc1ccccc1)COCc1ccccc1)NC(=O)c1cc(Cl)ccc1Cl)B1O[C@@H]2C[C@@H]3C[C@@H](C3(C)C)[C@]2(C)O1 | 8.23 | 6.60 | < 5.00 | 6.85 | 
17 | CNC(=O)C[C@H](NC(C)=O)C(=O)N[C@@H](CC(C)C)B1O[C@@H]2C[C@@H]3C[C@@H](C3(C)C)[C@]2(C)O1 | 7.27 | 6.30 | < 5.00 | 5.60 | 
18 | CC(=O)N[C@@H](CCC(=O)NCC(COCc1ccccc1)COCc1ccccc1)C(=O)N[C@@H](CC(C)C)B1O[C@@H]2C[C@@H]3C[C@@H](C3(C)C)[C@]2(C)O1 | 8.29 | 7.12 | 5.62 | 7.20 | 
19 | CC(C)C[C@H](NC(=O)[C@H](CCc1ccccc1)NC(=O)CN1CCOCC1)C(=O)N[C@@H](Cc1ccccc1)C(=O)N[C@@H](CC(C)C)C(=O)[C@@]1(C)CO1 [CARFILZOMIB] |  |  |  |  | pIC50 [6]: < 4.52; pIC50 (Cathepsin B): 4.96; pIC50 (Cathepsin G): < 4.52
20 | CC(C)C[C@H](NC(=O)[C@@H](NC(=O)c1cccc(-c2ccccc2)n1)[C@@H](C)O)B(O)O [DELANZOMIB] |  |  |  |  | pIC50 [14]: 7.15
21 | CC(C)C[C@H](NC(=O)[C@H](CC(=O)NCCC(COCc1ccccc1)COCc1ccccc1)NC(=O)c1ccccc1)B1O[C@@H]2C[C@@H]3C[C@@H](C3(C)C)[C@]2(C)O1 | 8.11 | 6.89 | 5.57 | 7.22 | 
